From ChEMBL document CHEMBL1146632, “Styrylheterocycles: a novel class of inhibitors on lipopolysaccharide-Induced nitric oxide production” (Bioorg Med Chem Lett, 2003)

Assays:
[1] = tested on: RAW264.7; assay: Inhibitory activity against nitric oxide production in lipopolysaccharide-activated mouse macrophage RAW264.7 cells; format: functional, cell-based
In short: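 RAW264.7 cells in phenol-red-free DMEM with 10% FBS were plated at 8×10⁵ cells/mL and grown 24 h. The medium was then renewed, and cells were exposed to LPS with or without test sample for 20 h. Nitrite in the medium, taken as the NO indicator, was measured in triplicate with Griess reagent (0.1% naphthylethylenediamine, 1% sulfanilamide, 5% H₃PO₄). Inhibition was calculated as % of the vehicle-treated control, and IC₅₀ was taken from dose-response curves.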

[2] = tested on: RAW264.7; assay: Inhibitory activity of the compound against nitric oxide production in lipopolysaccharide-activated mouse macrophage RAW264.7 cells

Compound `COc1cc(/C=C/c2cccs2)cc(OC)c1OC` has an IC50 [1] of 5.3 µM.

`COc1cc(/C=C/c2ccco2)cc(OC)c1OC` showed an IC50 [1] of 5.9 µM.

Compound `Oc1ccc(/C=C/c2cc(O)cc(O)c2)cc1` [RESVERATROL] has an IC50 [1] of 15.9 µM.

Work on `COc1cc(/C=C/c2ccsc2)cc(OC)c1OC` yielded an IC50 [2] of 7.8 µM.

With `COc1cc(/C=C\c2cccs2)cc(OC)c1` the IC50 [1] was over 50 µM.

`COc1ccc(/C=C/c2cccs2)cc1` gave an IC50 [1] of over 50 µM.

`COc1cc(/C=C\c2ccoc2)cc(OC)c1OC` gave an IC50 [1] of 6.6 µM.

Compound `COc1cc(/C=C/c2ccoc2)cc(OC)c1OC` has an IC50 [1] of 9.5 µM.

`COc1ccc(/C=C\c2cccs2)cc1` was tested, and the IC50 [1] was over 50 µM.

`COc1cc(/C=C/c2cccs2)cc(OC)c1` gave an IC50 [1] of over 50 µM.

`COc1cc(/C=C\c2ccsc2)cc(OC)c1OC` gave an IC50 [1] of 5.6 µM.
